# Screens from PubChem BioAssay.
# This is one part of a sample in which hits are shown more often than they occur.
# HUVEC inhibit: inhibitors of HUVEC proliferation, primary screen, cell-based, 384-well; viability, % at 10 µM (by protocol); 86,000 tested, 1.1% active; CellTiter-Glo luminescence, 72 h; active compounds read low;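 active = viability at or below 30%; inactive = viability above 30%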;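 note: 100% = median luminescence of DMSO-only cell control wells on each plate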
# HCT116 bCat-KO: primary screen for growth suppressors in beta-catenin knockout HCT116 cells (colon tumor, human); AID 818, 2007; 140,000 tested, 1.5% active; HCT116 beta-catenin knockout viability, CellTiter-Glo, 60 h; active compounds read low; viability, % at 10 µM;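 active = viability at or under a set limit, the compound median less 4 SD, cut at about 6% in these data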;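 note: 0% = Hyamine 1622 control at 20 µM and 100% = untreated cell control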
# H69AR inhibit: proliferation blockers of H69AR lung cancer cells, primary screen, cell-based, human, 86K library; H69AR lung tumor viability, ATP luminescence, 72 h; active compounds read low; viability, % at 10 µM; 85,000 tested, 6% active; AID 598, 2007;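 active = viability at or below 40%; inactive = viability above 40%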;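 note: multidrug resistant small cell line overexpressing MRP-1 efflux transporter; 100% = mean luminescence of untreated control wells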
# Fibroblast inh: antiproliferative effect on LL 47 fibroblasts – human, LL 47 cells, CellTiter-Glo luminescence, primary screen. LL 47 human lung fibroblast viability, ATP luminescence; active compounds read low. viability, % at 10 µM. 85,000 tested, 1.1% active;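 active = viability at or below 50% in the single dose screen; inactive = viability above 50%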;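 note: compound exposure lasted 72 h before the ATP readout; 100% = median luminescence of untreated cell-only wells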
#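 Material: human LL 47 lung fibroblast cells; quantity: 1,150 cells/well; medium: IMEM plus 15% FBS; doses: 0.1% DMSO in all compound wells; timing: overnight attachment after seeding, then 72 h compound exposure at 37 °C; detection: CellTiter-Glo luminescence; measure: % viability of median cell-only signal; controls: cell-only wells, no compound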
# PTEN del growth: growth suppression of PTEN-null HCT116, primary screen, cell-based, CellTiter-Glo; 140,000 tested, 1.2% active; HCT116 PTEN-null viability, 60 h; active compounds read low; viability, % at 10 µM;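 active = viability at or below a set limit, 4 SD under the median of all tested compounds, cut at about 3.7% in these data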;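 note: PTEN knockout HCT116 line with beta catenin targeted HCT116 as companion control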
# An asterisk follows results filed as active; . = not tested or not shown.
SMILES,HUVEC inhibit,HCT116 bCat-KO,H69AR inhibit,Fibroblast inh,PTEN del growth
Cc1ccccc1N1C(=O)c2sc3nc4c(c(=O)n3c2C1=O)CCC4,96,84,3.4*,85,88
COCC(C)NC(=O)Cc1ccc(F)cc1 (stereo not drawn),.,90,.,.,94
COc1cc(-c2nnn(CC(=O)N3CCOCC3)n2)cc(OC)c1OC,104,107,96,105,110
CN(C(=O)Cc1noc2ccccc12)c1ccccc1,.,98,.,.,99
CCOC(=O)N1CCN(C(=O)c2ccc3c(=O)n(CCc4ccccc4)c(=S)[nH]c3c2)CC1,44,20,10*,76,26
CCCCn1nnnc1SCC(=O)Nc1ccc(N(C)C)cc1,83,105,69,106,92
CCCC[n+]1ccn(C2=C([O-])c3ccccc3C(=O)/C2=N\S(=O)(=O)c2ccccc2)c1,5.1*,2.1*,8.6*,50,1.6*
NC(=O)c1ccccc1NC(=O)NC1CCCCC1,98,93,91,111,94
O=C(Nc1ccc2nc(-c3ccccc3)[nH]c2c1)c1ccco1,88,75,39*,93,73
O=C(CNc1cccc2ccccc12)N/N=C/C(Br)=C/c1ccccc1,47,2.7*,25*,81,1.2*
Cc1cc(NC(=O)CSc2nc(C3CC3)nc3sc(C)c(C)c23)no1,72,31,24*,67,31
COc1ccccc1Cn1c(=O)c2ccccc2n2c(Sc3ncnc4sccc34)nnc12,75,9,1.4*,56,5
COC(=O)Nc1ccc(S(=O)(=O)N2CCCc3ccccc32)cc1,51,14,18*,53,15
O=C(CSc1nnc(-c2ccc3c(c2)OCO3)o1)Nc1ncc(Cl)cc1Cl,.,25,.,.,15
CCN(CC)S(=O)(=O)c1cccc(NC(=O)Nc2cccc(C(F)(F)F)c2)c1,.,4.2*,.,.,3.2*
Nc1[nH]c(=O)ncc1F,101,91,96,91,99
OCCNCc1cc(Br)ccc1OCc1ccc(Cl)cc1Cl,.,4.7*,.,.,15
CSc1nc(C)cc(OCC(=O)N/N=C/c2ccccc2O)n1,.,16,.,.,23
CCCCNC(=O)CSc1nc2cc(OC)c(OC)cc2c(=O)n1Cc1ccc(OC)cc1,.,1.3*,.,.,0.6*
COc1ccc(OC)c(C(=O)/C=C/c2ccccc2C(F)(F)F)c1,.,4.2*,.,.,5
COc1ccc2c(c1)C1(Nc3ccccc3-c3nc4ccccc4n31)C(=O)N2C (stereo not drawn),88,86,37*,.,77
COc1ccccc1CNc1nc2ccccc2n1CCN1CCCCC1,78,24,36*,85,25
CCC(C)[C@H](NC(=O)Nc1cccc(Br)c1)C(=O)OC (stereo partly drawn),.,105,.,.,91
CC12C(=O)N(c3ccc(C(=O)N4CCOCC4)cc3)C(=O)C1C1c3ccccc3C2c2ccccc21 (stereo not drawn),.,97,.,.,96
COc1ccc(-n2ncc3c(NCCCN4CCOCC4)ncnc32)cc1,93,107,88,102,104
SMILES,HUVEC inhibit,HCT116 bCat-KO,H69AR inhibit,Fibroblast inh,PTEN del growth
COc1nc(N=C(N)N)nc2ccc(C)cc12,.,57,.,.,59
CCn1ncc(Br)c1C(=O)Nc1cc([N+](=O)[O-])ccc1C,.,91,.,.,91
CCCCn1c(SCC(=O)Nc2cc(C(F)(F)F)cc(C(F)(F)F)c2)nnc1C(CC)N(C)C (stereo not drawn),.,26,.,.,25
C=CCn1c(O)c(N=NC(=S)Nc2cccc(C)c2)c2ccccc21,48,13,22*,52,14
CCN(CC)c1ccc(NC(=O)c2cc(Cl)ccc2OC)cc1,31,64,48,74,67
Cc1oc2c(cc(NS(=O)(=O)c3ccc4c5c(cccc35)C(=O)N4)c3ccccc32)c1C(=O)OC(C)C,63,68,31*,90,53
COc1ccc(Nc2cc(C)nc3nc(C)nn23)c(OC)c1,100,86,85,97,97
O=C(COC(=O)c1ccccc1Sc1ccc(C(F)(F)F)cc1[N+](=O)[O-])NC(=O)NC1CCCC1,.,67,.,.,59
COc1ccc(-c2cc(-c3ccccc3O)[nH]n2)cc1OC,52,57,59,79,52
O=C(CSc1nnc(-c2ccccc2)c(-c2ccccc2)n1)NCc1ccco1,66,45,20*,89,53
C=CCn1c(CNC(=O)c2ccco2)nnc1SCC(=O)N1c2ccccc2Sc2ccccc21,97,98,34*,95,94
CN1CC=C2C(C#N)=C(N)C(C#N)(C#N)[C@H](c3cccc(Cl)c3)C2C1 (stereo partly drawn),89,85,62,87,87
CC(C)(C)c1ccc(C(=O)Nc2cccc3c(=O)[nH][nH]c(=O)c23)cc1,.,94,.,.,94
Cc1ccc(S(=O)(=O)c2ccc(Oc3cccc(C)c3)cc2)cc1,.,85,.,.,89
COc1ccc(C)cc1N1C(=N)/C(=C2/Nc3ccccc3S2)C(c2ccccc2)C1=O (stereo not drawn),.,1.6*,.,.,1.7*
CCOC(=O)N1CCN(S(=O)(=O)c2ccc(C(=O)Nc3sc4c(c3C#N)CCC4)cc2)CC1,47,63,28*,84,28
COc1ccc(NC(=O)N(Cc2ccc3c(c2)OCO3)C2CC(=O)N(c3ccc(OC)cc3)C2=O)cc1 (stereo not drawn),88,87,40*,97,83
COc1ccc(/C=C/c2nc3ccccc3n2Cc2ccccc2OC)cc1,.,1.9*,.,.,2.8*
Oc1c(CN2CCc3ccccc3C2)cc(Cl)c2cccnc12,5.9*,2.9*,2.0*,14*,3.0*
O=C(CN1C(=O)S/C(=C/c2ccncc2)C1=O)N1CCOCC1,.,92,.,.,91
Cc1onc(-c2ccccc2Cl)c1C(=O)N1CCN(c2cccc(Cl)c2)CC1,52,22,28*,54,15
CCN(CC)c1ccc(N=Cc2ccc([N+](=O)[O-])o2)cc1,.,4.7*,.,.,1.9*
COC(=O)/C(=C1/Oc2ccc(C(C)(C)C)cc2S1)C(F)(F)F,.,98,.,.,104
CC(=O)c1ccc(N2Cc3ccccc3/C2=N\C(=O)Nc2ccc(Cl)cc2)cc1,.,78,.,.,71
